From ChEMBL document CHEMBL3124924, “Bifunctional ethyl 2-amino-4-methylthiazole-5-carboxylate derivatives: synthesis and in vitro biological evaluation as antimicrobial and anticancer agents” (2014)

System: Escherichia coli
Assay: Antibacterial activity against Escherichia coli ATCC 25922 assessed as growth inhibition at 1 mg/mL after 24 hrs by agar-cup diffusion method
Format: functional
Details: ATCC 25922, 24 h, read-out: DIZ
Summary of the method: (§1)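 Agar-cup diffusion: 1 mL of 6 h broth culture seeded per 100 mL molten sterile agar at 45 °C and poured into plates. 8 mm cups cut, each filled with 0.1 mL of 1 mg/mL test solution. Incubated 37 °C for 24 h, 48 h for C. albicans. DMSO control per organism. Inhibition zone diameter in mm, mean of three measurements.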
CCOC(=O)c1sc(NC(=O)c2cc(OC)c(OC)c(OC)c2)nc1C gave a zone of inhibition at 1000 µg/mL of over 13 mm.

System: Bacillus spizizenii
Assay: Antibacterial activity against Bacillus subtilis ATCC 6633 assessed as growth inhibition at 1 mg/mL after 24 hrs by agar-cup diffusion method
Format: functional
Details: ATCC 6633, 24 h, read-out: DIZ
Summary of the method: as §1
Work on CCOC(=O)c1sc(NC(=O)c2cc(OC)c(OC)c(OC)c2)nc1C yielded a zone of inhibition at 1000 µg/mL of over 13 mm.

System: SNB-75
Assay: Cytotoxicity against human SNB75 cells assessed as growth inhibition at 10 uM after 48 hrs by SRB assay
Format: functional
Details: SNB-75, 48 h, read-out: GI
Summary of the method: (§2)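 NCI-60 one-dose primary screen run by the NCI Drug Evaluation Branch across the full 60-line panel. Single high-dose treatment with 48 h continuous drug exposure. Cell growth estimated by sulforhodamine B protein staining. Results given as percent growth of treated cells and expressed as percentage growth inhibition.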
CCOC(=O)c1sc(NC(=O)c2cc(OC)c(OC)c(OC)c2)nc1C gave an inhibition of growth at 10 µM of 2.51%.

System: SF-268
Assay: Cytotoxicity against human SF268 cells assessed as growth inhibition at 10 uM after 48 hrs by SRB assay
Format: functional
Details: SF-268, 48 h, read-out: GI
Summary of the method: as §2
CCOC(=O)c1sc(NC(=O)c2cc(OC)c(OC)c(OC)c2)nc1C showed an inhibition of growth at 10 µM of 3.75%.

System: PC-3
Assay: Cytotoxicity against human PC3 cells assessed as growth inhibition at 10 uM after 48 hrs by SRB assay
Format: functional
Details: PC-3, 48 h, read-out: GI
Summary of the method: as §2
CCOC(=O)c1sc(NC(=O)c2cc(OC)c(OC)c(OC)c2)nc1C gave an inhibition of growth at 10 µM of 35%.

System: UACC-62
Assay: Cytotoxicity against human UACC62 cells assessed as growth inhibition at 10 uM after 48 hrs by SRB assay
Format: functional
Details: UACC-62, 48 h, read-out: GI
Summary of the method: as §2
CCOC(=O)c1sc(NC(=O)c2cc(OC)c(OC)c(OC)c2)nc1C showed an inhibition of growth at 10 µM of 11.5%.

System: SK-MEL-2
Assay: Cytotoxicity against human SK-MEL-2 cells assessed as growth inhibition at 10 uM after 48 hrs by SRB assay
Format: functional
Details: SK-MEL-2, 48 h, read-out: GI
Summary of the method: as §2
With CCOC(=O)c1sc(NC(=O)c2cc(OC)c(OC)c(OC)c2)nc1C the inhibition of growth at 10 µM was 69.1%.

System: not listed separately
Assay: Cytotoxicity against human UO31 cells assessed as growth inhibition at 10 uM after 48 hrs by SRB assay
Format: functional
Details: UO-31, 48 h, read-out: GI
Summary of the method: as §2
For CCOC(=O)c1sc(NC(=O)c2cc(OC)c(OC)c(OC)c2)nc1C, the inhibition of growth at 10 µM was 24.3%.

System: RPMI-8226
Assay: Cytotoxicity against human RPMI8226 cells assessed as growth inhibition at 10 uM after 48 hrs by SRB assay
Format: functional
Details: RPMI-8226, 48 h, read-out: GI
Summary of the method: as §2
In the case of CCOC(=O)c1sc(NC(=O)c2cc(OC)c(OC)c(OC)c2)nc1C, the inhibition of growth at 10 µM is reported as 17%.

System: MOLT-4
Assay: Cytotoxicity against human MOLT4 cells assessed as growth inhibition at 10 uM after 48 hrs by SRB assay
Format: functional
Details: MOLT-4, 48 h, read-out: GI
Summary of the method: as §2
Work on CCOC(=O)c1sc(NC(=O)c2cc(OC)c(OC)c(OC)c2)nc1C yielded an inhibition of growth at 10 µM of 12.4%.

System: CCRF-CEM
Assay: Cytotoxicity against human CCRF-CEM cells assessed as growth inhibition at 10 uM after 48 hrs by SRB assay
Format: functional
Details: read-out: GI
Summary of the method: as §2
In the case of CCOC(=O)c1sc(NC(=O)c2cc(OC)c(OC)c(OC)c2)nc1C, the inhibition of growth at 10 µM is reported as 11.7%.

System: IGROV-1
Assay: Cytotoxicity against human IGROV1 cells assessed as growth inhibition at 10 uM after 48 hrs by SRB assay
Format: functional
Details: IGROV-1, 48 h, read-out: GI
Summary of the method: as §2
For CCOC(=O)c1sc(NC(=O)c2cc(OC)c(OC)c(OC)c2)nc1C, the inhibition of growth at 10 µM was under 10%.

System: T47D
Assay: Cytotoxicity against human T47D cells assessed as growth inhibition at 10 uM after 48 hrs by SRB assay
Format: functional
Details: read-out: GI
Summary of the method: as §2
Compound CCOC(=O)c1sc(NC(=O)c2cc(OC)c(OC)c(OC)c2)nc1C has an inhibition of growth at 10 µM of under 10%.

System: MDA-MB-468
Assay: Cytotoxicity against human MDA-MB-468 cells assessed as growth inhibition at 10 uM after 48 hrs by SRB assay
Format: functional
Details: MDA-MB-468, 48 h, read-out: GI
Summary of the method: as §2
For CCOC(=O)c1sc(NC(=O)c2cc(OC)c(OC)c(OC)c2)nc1C, the inhibition of growth at 10 µM was 8.82%.

System: not listed separately
Assay: Cytotoxicity against human NCI-ADR-RES cells assessed as growth inhibition at 10 uM after 48 hrs by SRB assay
Format: functional
Details: read-out: GI
Summary of the method: as §2
CCOC(=O)c1sc(NC(=O)c2cc(OC)c(OC)c(OC)c2)nc1C showed an inhibition of growth at 10 µM of 4.66%.

System: MCF7
Assay: Cytotoxicity against human MCF7 cells assessed as growth inhibition at 10 uM after 48 hrs by SRB assay
Format: functional
Details: MCF7, 48 h, read-out: GI
Summary of the method: as §2
CCOC(=O)c1sc(NC(=O)c2cc(OC)c(OC)c(OC)c2)nc1C showed an inhibition of growth at 10 µM of 12.5%.
